These results are taken from ChEMBL document CHEMBL1212820, “Novel hinge binder improves activity and pharmacokinetic properties of BRAF inhibitors” (J Med Chem, 2010).

A value given as a limit tells only on which side of the number the result lay.

The target in assay [1] is T1, Serine/threonine-protein kinase B-raf (Homo sapiens, UniProt P15056, V600E). Kind of assay: Inhibition of B-Raf V600E mutant. In a few lines:
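Enzymatic IC50 determined in vitro against purified V600E BRAF.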

Assay [2] concerns the target T1, Serine/threonine-protein kinase B-raf. Briefly: Inhibition of BRAF V600E mutant-mediated ERK phosphorylation in human WM266.4 cells. In kind it is cell-based. The gist of the method: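 Cellular IC50 for inhibition of phosphoERK formation.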
A short description of assay [3]: Growth inhibition of human WM266.4 cells expressing BRAF V600E mutant after 5 days by SRB assay. In kind it is functional. As to conditions: WM 266-4, 120 h. The gist of the method: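 Antiproliferative SRB assay in WM266.4 (BRAF mutant), WM1361 (NRAS mutant) and D24 (BRAF/NRAS wild-type) melanoma cells, with GI50 derived from the assay.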

T1 sequence (P15056 2-766 V600E limits assumed): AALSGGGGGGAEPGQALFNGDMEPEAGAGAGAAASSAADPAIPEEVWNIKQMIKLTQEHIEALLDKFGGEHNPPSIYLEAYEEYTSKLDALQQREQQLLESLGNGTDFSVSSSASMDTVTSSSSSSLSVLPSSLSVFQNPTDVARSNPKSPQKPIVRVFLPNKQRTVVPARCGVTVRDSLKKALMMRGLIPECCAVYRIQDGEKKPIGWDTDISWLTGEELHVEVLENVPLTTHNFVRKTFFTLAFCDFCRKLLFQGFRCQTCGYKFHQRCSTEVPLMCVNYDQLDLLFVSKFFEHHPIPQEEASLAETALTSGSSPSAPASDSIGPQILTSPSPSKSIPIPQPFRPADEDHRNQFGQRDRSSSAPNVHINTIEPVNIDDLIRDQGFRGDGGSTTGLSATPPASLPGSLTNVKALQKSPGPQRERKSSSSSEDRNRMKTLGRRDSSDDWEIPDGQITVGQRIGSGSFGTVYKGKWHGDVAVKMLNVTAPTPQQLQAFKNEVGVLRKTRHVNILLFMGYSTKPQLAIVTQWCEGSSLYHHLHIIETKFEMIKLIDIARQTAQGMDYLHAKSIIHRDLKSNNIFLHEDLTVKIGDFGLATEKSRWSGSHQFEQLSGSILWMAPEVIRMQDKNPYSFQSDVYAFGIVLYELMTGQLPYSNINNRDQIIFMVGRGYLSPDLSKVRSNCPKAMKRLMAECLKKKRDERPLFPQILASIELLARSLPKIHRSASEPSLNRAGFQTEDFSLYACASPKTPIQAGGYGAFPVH

What is called IC50 is the concentration that inhibits the measured activity by half. A higher IC50 goes with weaker potency in that assay. For orientation: GI50 means the concentration giving 50% growth inhibition. Low readings indicate greater sensitivity of the cells, high ones lower sensitivity of the cells. Regarding `CC(C)(C)c1cccc(C(=O)Nc2cccc(Oc3ccnc4[nH]c(=O)cnc34)c2)c1`, the IC50 in assay [1] came to 7 nM; in assay [2], 850 nM. This molecule had a GI50 in assay [3] of 1700 nM.

On to `Cc1ccc(-n2nc(C(C)(C)C)cc2NC(=O)Nc2cccc(Oc3ccnc4[nH]c(=O)c(C)nc34)c2)cc1`, for which the IC50 turned out to be 132 nM in assay [1] and 69 nM in assay [2]. Further, halving of growth in assay [3] (GI50) required 69 nM.

In the case of `CSc1cc(Oc2ccnc3[nH]c(=O)cnc23)ccc1NC(=O)Nc1cc(C(F)(F)F)ccc1F`, the results for the IC50 in assay [1] and in assay [2] were 4 nM and 195 nM, respectively. The same molecule yielded a concentration for 50% growth inhibition (GI50) in assay [3] of 96 nM.

As for `CSc1cc(Oc2ccnc3[nH]c(=O)c(C)nc23)ccc1NC(=O)Nc1cc(C(F)(F)F)ccc1F`, the IC50 in assay [1] came out at 2 nM; in assay [2], 97 nM. In addition, the 50% growth inhibitory concentration (GI50) in assay [3] turned out to be 225 nM.

Turning to `O=C(Nc1cc(C(F)(F)F)ccc1F)Nc1ccc(Oc2ccnc3ncc(=O)[nH]c23)c2ccccc12`, the IC50 in assay [1] turned out to be 84 nM; in assay [2], 2070 nM. Also, the GI50 in assay [3] was determined as 486 nM.

As for `CSc1cc(Oc2ccnc3[nH]c(=O)c(=O)[nH]c23)ccc1NC(=O)Nc1ccc(Cl)c(C(F)(F)F)c1`, the results for the IC50 in assay [1] and in assay [2] were 3 nM and 590 nM, respectively. For the same molecule, in assay [3], growth was halved (GI50) at 220 nM.

Consider `O=C(Nc1cc(C(F)(F)F)ccc1F)Nc1ccc(Oc2ccnc3nc(C(F)(F)F)c(=O)[nH]c23)c2ccccc12`, for which the figures for the IC50 in assay [1] and in assay [2] were 1080 nM and 8500 nM, respectively. The same molecule registered a GI50 in assay [3] of 10000 nM.

As to `Cc1ccc(-n2nc(C(C)(C)C)cc2NC(=O)Nc2ccc(Oc3ccnc4[nH]c(=O)cnc34)c3ccccc23)cc1`, the half-maximal inhibitory concentration (IC50) in assay [1] stood at 80 nM; in assay [2], 10 nM. Besides, the GI50 in assay [3] was determined as 80 nM.

On to `Cc1nc2nccc(Oc3ccc(NC(=O)Nc4cc(C(C)(C)C)nn4-c4ccccc4)c(F)c3)c2[nH]c1=O`, for which the IC50 in assay [1] stood at 8500 nM; in assay [2] it was 390 nM. The molecule also had a GI50 in assay [3] of 430 nM.

`O=C(Nc1ccc(Oc2ccnc3[nH]nnc23)cc1F)Nc1cc(C(F)(F)F)ccc1F`: the IC50 in assay [1] was determined as 69 nM; in assay [2], 24000 nM. Besides, the GI50 in assay [3] is 39000 nM.

With `CC(C)(C)c1cc(NC(=O)Nc2ccc(Oc3ccnc4nc(N5CCOCC5)cnc34)cc2F)n(-c2ccccc2)n1`, the IC50 in assay [1] worked out at 8200 nM; in assay [2], 750 nM. In assay [3], this molecule returned a GI50 of 428 nM.

Regarding `CSc1cc(Oc2ccnc3[nH]c(=O)c(C)nc23)ccc1NC(=O)Nc1cc(C(C)(C)C)nn1-c1ccc(C)cc1`, the IC50 in assay [1] was found to be 24 nM; in assay [2], 6 nM. Growth in assay [3] was halved (GI50) at 3 nM.

In the case of `O=C(Nc1ccc(Oc2ccnc3[nH]c(=O)c(=O)[nH]c23)cc1)Nc1ccc(Cl)c(C(F)(F)F)c1`, the results for the IC50 in assay [1] and in assay [2] were 21 nM and 5200 nM, respectively. Besides, the 50% growth inhibitory concentration (GI50) in assay [3] was 3190 nM.

As for `Cc1ccc(-n2nc(C(C)(C)C)cc2NC(=O)Nc2ccc(Oc3ccnc4[nH]c(=O)c(N)nc34)c3ccccc23)cc1`, the IC50 in assay [1] is 150 nM; in assay [2], 7 nM. For the same molecule, in assay [3], the concentration for 50% growth inhibition (GI50) is 77 nM.

Consider `O=C(Nc1ccc(Oc2ccnc3ncc(=O)[nH]c23)cc1F)Nc1cc(C(F)(F)F)ccc1F`, for which the half-inhibitory concentration (IC50) is 76 nM in assay [1] and 69000 nM in assay [2]. In assay [3], this molecule returned a GI50 of 1800 nM.

Turning to `CN(C)Cc1nc2c(Oc3ccc(NC(=O)Nc4cc(C(F)(F)F)ccc4F)c(F)c3)ccnc2[nH]1`, the half-maximal inhibitory concentration (IC50) was 730 nM in assay [1] and above 10000 nM in assay [2]. In assay [3], this molecule had a 50% growth inhibitory concentration (GI50) of 1400 nM.

For `CSc1cc(Oc2ccnc3[nH]c(=O)c(=O)[nH]c23)ccc1NC(=O)Nc1cc(C(F)(F)F)ccc1F`, the IC50 amounted to 2 nM in assay [1] and 550 nM in assay [2]. This molecule also displayed a 50% growth inhibitory concentration (GI50) in assay [3] of 190 nM.

With `CC(C)(C)c1cc(NC(=O)Nc2ccc(Oc3ccnc4ncc(=O)[nH]c34)c3ccccc23)n(-c2ccccc2)n1`, the IC50 was 264 nM in assay [1] and 48 nM in assay [2]. Also, growth in assay [3] was halved (GI50) at 73 nM.

For `Cn1nc(C(C)(C)C)cc1NC(=O)Nc1ccc(Oc2ccnc3[nH]c(=O)cnc23)cc1F`, the IC50 in assay [1] stood at 17 nM; in assay [2] it was 620 nM. Also, the GI50 in assay [3] amounted to 760 nM.

With `CSc1cc(Oc2ccnc3[nH]c(=O)cnc23)ccc1NC(=O)Nc1ccc(Cl)c(C(F)(F)F)c1`, the values for the IC50 in assay [1] and in assay [2] were 4 nM and 187 nM, respectively. Further, halving of growth in assay [3] (GI50) required 118 nM.

Regarding `O=C(Nc1cccc(Oc2ccnc3[nH]c(=O)cnc23)c1)c1cccc(OC(F)(F)F)c1`, the half-inhibitory concentration (IC50) in assay [1] stood at 21 nM; in assay [2], 4000 nM. The molecule also had a concentration for 50% growth inhibition (GI50) in assay [3] of 9900 nM.

For `Cc1ccc(-n2nc(C(C)(C)C)cc2NC(=O)Nc2ccc(Oc3ccnc4[nH]nnc34)cc2F)cc1`, the figures for the half-inhibitory concentration (IC50) in assay [1] and in assay [2] were 1370 nM and 3100 nM, respectively. The GI50 in assay [3] amounted to 1980 nM.

For `CN(C)c1cnc2c(Oc3ccc(NC(=O)Nc4cc(C(F)(F)F)ccc4F)c(F)c3)ccnc2n1`, the concentration for half-maximal inhibition (IC50) is 220 nM in assay [1] and 20000 nM in assay [2]. This molecule gave a 50% growth inhibitory concentration (GI50) in assay [3] of 55000 nM.

As to `CC(C)(C)c1cc(NC(=O)Nc2ccc(Oc3ccnc4nc(N)c(=O)[nH]c34)c3ccccc23)n(-c2ccccc2)n1`, the results for the half-inhibitory concentration (IC50) in assay [1] and in assay [2] were 405 nM and 36 nM, respectively. This molecule yielded a GI50 in assay [3] of 18 nM.

On to `Cc1nc2c(Oc3ccc(NC(=O)Nc4cc(C(C)(C)C)nn4-c4ccccc4)c4ccccc34)ccnc2[nH]c1=O`, for which the IC50 in assay [1] came out at 67 nM; in assay [2], 8 nM. For the same molecule, in assay [3], it took 57 nM to inhibit growth by half (GI50).

In the case of `O=C(Nc1cccc(Oc2ccnc3[nH]c(=O)cnc23)c1)Nc1cc(C(F)(F)F)ccc1F`, the IC50 in assay [1] is 40 nM; in assay [2], 10000 nM. The molecule further showed a concentration for 50% growth inhibition (GI50) in assay [3] of 10000 nM.

As for `CSc1cc(Oc2ccnc3ncc(=O)[nH]c23)ccc1NC(=O)Nc1ccc(Cl)c(C(F)(F)F)c1`, the IC50 is 71 nM in assay [1] and 3990 nM in assay [2]. It took 4300 nM to inhibit growth in assay [3] by half (GI50).

As to `O=C(Nc1ccc(Oc2ccnc3nc(N4CCOCC4)cnc23)cc1F)Nc1cc(C(F)(F)F)ccc1F`, the 50% inhibitory concentration (IC50) was 97 nM in assay [1] and 3800 nM in assay [2]. The same molecule returned a GI50 in assay [3] of 1120 nM.

On to `O=C(Nc1ccc(Oc2ccnc3[nH]c(S)nc23)cc1F)Nc1cc(C(F)(F)F)ccc1F`, for which the 50% inhibitory concentration (IC50) in assay [1] is 17 nM; in assay [2], 13000 nM. The GI50 in assay [3] is 970 nM.

On to `Cc1nc2nccc(Oc3ccc(NC(=O)Nc4cc(C(C)(C)C)nn4-c4ccccc4)c4ccccc34)c2[nH]c1=O`, for which the IC50 in assay [1] amounted to 3000 nM; in assay [2], 141 nM. In addition, the concentration for 50% growth inhibition (GI50) in assay [3] worked out at 95 nM.

Consider `Cc1nc2c(Oc3cccc(NC(=O)c4cccc(C(C)(C)C)c4)c3)ccnc2[nH]c1=O`, for which the IC50 was found to be 10 nM in assay [1] and 1430 nM in assay [2]. For the same molecule, the 50% growth inhibitory concentration (GI50) in assay [3] stood at 890 nM.

On to `CNc1cnc2c(Oc3ccc(NC(=O)Nc4cc(C(F)(F)F)ccc4F)c(F)c3)ccnc2n1`, for which the IC50 in assay [1] worked out at 107 nM; in assay [2], 45000 nM. The 50% growth inhibitory concentration (GI50) in assay [3] stood at 48000 nM.

For the molecule `CSc1cc(Oc2ccnc3[nH]c(=O)c(C)nc23)ccc1NC(=O)Nc1cc(C(C)(C)C)nn1-c1ccccc1`, the concentration for half-maximal inhibition (IC50) in assay [1] turned out to be 20 nM; in assay [2] it was 3 nM. The same molecule registered a GI50 in assay [3] of 4 nM.

As to `O=C(Nc1ccc(Oc2ccnc3[nH]c(=O)c(=O)[nH]c23)cc1F)Nc1cc(C(F)(F)F)ccc1F`, the IC50 in assay [1] was determined as 5 nM; in assay [2], 600 nM. This molecule also displayed a GI50 in assay [3] of 1450 nM.

Consider `O=C(Nc1ccc(Oc2ccnc3[nH]cnc23)cc1F)Nc1cc(C(F)(F)F)ccc1F`, for which the half-inhibitory concentration (IC50) in assay [1] was 42 nM; in assay [2], 8500 nM. Also, the 50% growth inhibitory concentration (GI50) in assay [3] was determined as 4850 nM.
